SMILES strings stand for the structures. pIC50: −log10 of the molar value. Active and inactive are the calls of the source. The rule behind the calls is not given here.

Consider 45 compounds from ChEMBL document CHEMBL3861974, “Discovery of a Selective Aurora A Kinase Inhibitor by Virtual Screening” (J Med Chem, 2016).

Test [1] deals with T1, Aurora kinase A (Homo sapiens, UniProt O14965).
T1 sequence (O14965 whole entry): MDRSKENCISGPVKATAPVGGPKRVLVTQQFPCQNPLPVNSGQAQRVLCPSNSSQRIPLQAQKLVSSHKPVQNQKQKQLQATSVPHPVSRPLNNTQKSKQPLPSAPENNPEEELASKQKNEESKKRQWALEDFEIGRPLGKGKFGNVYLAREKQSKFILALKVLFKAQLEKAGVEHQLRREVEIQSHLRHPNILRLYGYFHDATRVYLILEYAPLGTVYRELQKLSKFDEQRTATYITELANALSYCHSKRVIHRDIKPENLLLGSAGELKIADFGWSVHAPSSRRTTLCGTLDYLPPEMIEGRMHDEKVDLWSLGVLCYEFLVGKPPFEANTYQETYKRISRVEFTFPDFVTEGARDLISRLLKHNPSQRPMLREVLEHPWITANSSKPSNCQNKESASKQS
The test can be described thus: Inhibition of His-tagged human Aurora A kinase ([…] residues) expressed in Escherichia coli BL21 (DE3) Rosetta cells using biotinylated STK2 substrate incubated for 30 mins by HTRF assay.

Test [2] has as its target Aurora kinase B/Inner centromere protein (Homo sapiens, UniProt Q96GD4). The test can be described thus: Inhibition of Aurora-B/INCENP (unknown origin) using biotinylated STK2 substrate incubated for 30 mins by HTRF assay. The test is classed as protein-complex assay. Summed up: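 Biochemical kinase inhibition was read by HTRF with 20 µM ATP. Aurora B was assayed as its complex with the activator INCENP. For Aurora A, IC50 curves were recorded at different TPX2 concentrations.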

For test [3], the species on record is Homo sapiens. The test can be described thus: Selectivity index, ratio of IC50 for Aurora-B/INCENP (unknown origin) to IC50 for His-tagged human Aurora A kinase ([…] residues) expressed in Escherichia coli BL21 (DE3) Rosetta cells.
Test [4] deals with T1, Aurora kinase A. The test can be described thus: Inhibition of Aurora A kinase autophosphorylation at Thr288 in human HeLa Kyoto cells incubated for 20 hrs. The test is classed as cell-based.
Test [5] has as its system HeLa Kyoto. The test can be described thus: Increase in mitotic index in human HeLa Kyoto cells incubated for 20 hrs. The test is classed as functional, cell-based. In a few lines: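 HeLa Kyoto cells were incubated overnight with compound, and the fraction of mitotic cells was scored. The experiment was repeated twice; mean ± SD.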
In test [6] the target is T2, Aurora kinase B (Homo sapiens, UniProt Q96GD4). Particulars: HeLa Kyoto, 2.5 uM.
In test [7] the target is T2, Aurora kinase B. The following applies: HeLa Kyoto, 2.5 uM. This is another data set of the same source.

Aurora kinase B/Inner centromere protein, sequence (Q96GD4 whole entry): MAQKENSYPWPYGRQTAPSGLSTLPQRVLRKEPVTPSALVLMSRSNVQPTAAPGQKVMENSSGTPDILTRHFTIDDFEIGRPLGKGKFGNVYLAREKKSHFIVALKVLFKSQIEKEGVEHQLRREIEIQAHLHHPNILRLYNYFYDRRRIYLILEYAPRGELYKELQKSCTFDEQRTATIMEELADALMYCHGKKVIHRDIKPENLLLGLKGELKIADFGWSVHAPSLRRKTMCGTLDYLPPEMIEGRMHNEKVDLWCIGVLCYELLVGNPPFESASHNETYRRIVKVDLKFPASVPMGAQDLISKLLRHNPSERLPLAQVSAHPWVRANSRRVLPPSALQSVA
Aurora kinase B/Inner centromere protein, sequence (Q9NQS7 whole entry, further chain): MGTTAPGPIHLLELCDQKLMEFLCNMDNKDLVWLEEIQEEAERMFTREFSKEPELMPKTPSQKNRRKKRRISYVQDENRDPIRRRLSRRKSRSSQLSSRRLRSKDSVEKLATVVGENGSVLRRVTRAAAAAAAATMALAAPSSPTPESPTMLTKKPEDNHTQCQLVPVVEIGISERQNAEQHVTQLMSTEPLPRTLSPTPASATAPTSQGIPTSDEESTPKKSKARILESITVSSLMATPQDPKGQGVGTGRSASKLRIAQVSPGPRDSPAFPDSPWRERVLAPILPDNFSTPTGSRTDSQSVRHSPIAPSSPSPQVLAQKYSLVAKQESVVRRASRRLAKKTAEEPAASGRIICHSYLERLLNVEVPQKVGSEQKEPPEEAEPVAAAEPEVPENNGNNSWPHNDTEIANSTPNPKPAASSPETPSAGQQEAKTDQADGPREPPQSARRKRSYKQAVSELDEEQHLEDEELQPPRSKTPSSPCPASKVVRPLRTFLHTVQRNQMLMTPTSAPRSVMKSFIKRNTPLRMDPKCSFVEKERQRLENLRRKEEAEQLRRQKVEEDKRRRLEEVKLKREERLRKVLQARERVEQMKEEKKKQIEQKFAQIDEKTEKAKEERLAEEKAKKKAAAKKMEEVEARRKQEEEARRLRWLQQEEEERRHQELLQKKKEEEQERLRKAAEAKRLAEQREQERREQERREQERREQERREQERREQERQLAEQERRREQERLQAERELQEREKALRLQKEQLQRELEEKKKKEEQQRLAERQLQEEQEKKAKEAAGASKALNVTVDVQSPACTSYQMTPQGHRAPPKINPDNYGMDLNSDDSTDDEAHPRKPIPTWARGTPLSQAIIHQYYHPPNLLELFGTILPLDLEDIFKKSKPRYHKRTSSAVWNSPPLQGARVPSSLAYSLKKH
T2 sequence (Q96GD4 whole entry): as the sequence (Q96GD4 whole entry) above

The compound `CN1C(=O)/C(=C/c2ccncc2)S/C1=N\c1ccc(C(F)(F)F)cc1` showed a negative-log IC50 (pIC50) in test [1] of 6.43.
The same measure, in the same setting: the value for `O=c1[nH]c2ccccc2n1-c1nc2ccccc2[nH]1` was 5.15 to 5.19.
On the same count and under the same terms, the value for `O=c1[nH]c2cc(Cl)ccc2n1-c1nc2ccccc2[nH]1` was less than 3.70; that for `O=C(O)c1ccc2c(c1)[nH]c(=O)n2-c1nc2ccccc2[nH]1` was 5.46.
`CCc1ccc(/N=C2/NC(=O)/C(=C/c3ccncc3)S2)cc1` had a pIC50 in test [1] of 6.37.
Still for that read-out and setting: the value for `CC(C)c1ccc(/N=C2\S/C(=C\c3ccncc3)C(=O)N2C)cc1` was 6.11; that for `CCc1ccc(/N=C2\SC(Cc3ccnc(N)c3)C(=O)N2C)cc1` (racemic) was 5.89; that for `O=c1[nH]c2c(O)cccc2n1-c1nc2ccccc2[nH]1` was 4.68.
On the same count and under the same terms, the value for `Cc1cccc2[nH]c(-n3c(=O)[nH]c4ccccc43)nc12` was 4.85.
As for `CCc1ccc(/N=C2\S/C(=C\c3ccnc(N)c3)C(=O)N2C)cc1`, the pIC50 was 6.72 in test [1] and 4.64 in test [2]. In test [3], the Ratio IC50 amounted to 121.
For the compound `CCc1ccc(/N=C2\SC(Cc3ccnc(Nc4ccc(C(=O)O)cn4)c3)C(=O)N2C)cc1` (racemic), the pIC50 in test [1] and in test [4] was 7.62 each time.
Take `CCc1ccc(/N=C2\S/C(=C\c3ccncc3)C(=O)N2C)cc1`: the pIC50 in test [1] is 6.41.
On to `CCc1ccc(/N=C2\S/C(=C\c3ccnc(NC(=O)CCCC(=O)O)c3)C(=O)N2C)cc1`, for which the pIC50 was 8.21 in test [1] and 5.85 in test [2]. In addition, in test [3], the Ratio IC50 is 230.
The compound `CCCCc1ccc(/N=C2\S/C(=C\c3ccncc3)C(=O)N2C)cc1` gave a pIC50 in test [1] of 5.48.
Same read-out and setting: the value for `CCc1ccc(/N=C2/SC3(CC3c3ccnc(N)c3)C(=O)N2C)cc1` (racemic) was less than 3.70.
Still for that read-out and setting: the value for `O=c1[nH]c2ccc(Cl)cc2n1-c1nc2ccccc2[nH]1` was 4.64.
Take `CCc1ccc(/N=C2\S/C(=C\c3ccnc(Nc4ccc(-c5nnn[nH]5)cc4)c3)C(=O)N2C)cc1`: the results for the pIC50 in test [1] and in test [2] were 7.60 and 6.08, respectively. For the same compound, the Ratio IC50 in test [3] is 33.
With `CCc1ccc(/N=C2\S/C(=C\c3ccncc3)C(=O)N2CC)cc1`, in test [1], the pIC50 was 6.42.
Compound `O=C(O)c1ccc2[nH]c(=O)n(-c3nc4ccccc4[nH]3)c2c1` showed a pIC50 in test [1] of 5.46.
Regarding `CN1C(=O)/C(=C/c2ccncc2)S/C1=N\c1ccc(C(C)(C)C)cc1`, the pIC50 in test [1] is 5.80.
Regarding `CCc1ccc(/N=C2\S/C(=C\c3ccnc(Nc4ccc(C(=O)O)cc4)c3)C(=O)N2C)cc1`, the figures for the pIC50 in test [1] and in test [2] were 8.21 and 5.81, respectively. Also, in test [3], the Ratio IC50 came out at 250.
In test [1], `Cc1ccc(/N=C2\S/C(=C\c3ccncc3)C(=O)N2C)cc1C` had a pIC50 of 5.70.
On the same count and under the same terms, the value for `CCc1ccccc1/N=C1\S/C(=C\c2ccncc2)C(=O)N1C` was 4.28.
`CCc1ccc(/N=C2\S/C(=C\c3ccnc(Nc4ccc(CO)cc4)c3)C(=O)N2C)cc1`: the results for the pIC50 in test [1] and in test [2] were 6.89 and 5.59, respectively. Also, the Ratio IC50 in test [3] turned out to be 20.
`COc1cc(Nc2ncc3c(n2)-c2ccc(Cl)cc2C(c2c(F)cccc2OC)=NC3)ccc1C(=O)O`: the Activity entry in test [5] is “Dose-dependent effect”.
The compound `CN1C(=O)/C(=C/c2ccncc2)S/C1=N\c1ccc(Br)cc1` had a pIC50 in test [1] of 6.52.
The same measure, in the same setting: the value for `O=c1[nH]c2ccccc2n1-c1nc2cc(Br)ccc2[nH]1` was 5.05.
Still for that read-out and setting: the value for `CCc1ccc(/N=C2\S/C(=C\c3ccncc3)C(=O)N2CC2CCCCC2)cc1` was less than 3.70; that for `CCc1ccc(/N=C2\S/C(=C\c3ccnc(Nc4ccccc4)c3)C(=O)N2C)cc1` was 6.22.
As to `Cc1ccc2[nH]c(-n3c(=O)[nH]c4ccccc43)nc2c1`, the pIC50 in test [1] is 5.11.
With `CCc1ccc(/N=C2\S/C(=C\c3ccnc(NC(=O)CCN)c3)C(=O)N2C)cc1`, the pIC50 was 6.72 in test [1] and 5.00 in test [2]. Moreover, the Ratio IC50 in test [3] is 53.
Consider `CNC(=O)c1ccc2c(c1)[nH]c(=O)n2-c1nc2ccccc2[nH]1`, for which, in test [1], the negative logarithm of the IC50 (pIC50) was less than 4.30.
Still for that read-out and setting: the value for `CNC(=O)c1ccc2[nH]c(=O)n(-c3nc4ccccc4[nH]3)c2c1` was 4.96.
In turn, `CCc1ccc(/N=C2\S/C(=C\c3ccncc3)C(=O)N2CCOC)cc1` showed a pIC50 in test [1] of 6.32.
On the same count and under the same terms, the value for `CN1C(=O)/C(=C/c2ccncc2)S/C1=N\c1ccccc1` was 5.05; that for `O=c1[nH]c2ccccc2n1-c1nc2cc(C(F)(F)F)ccc2[nH]1` was less than 4.15; that for `CCc1cccc(/N=C2\S/C(=C\c3ccncc3)C(=O)N2C)c1` was 5.31.
In test [1], `O=c1[nH]c2ccc(O)cc2n1-c1nc2ccccc2[nH]1` gave a pIC50 of 4.92. Compared with the last compound, the pIC50 is 0.39 log units lower.
For the compound `CCc1ccc(/N=C2\S/C(=C\c3ccnc(NC(=O)CC(=O)O)c3)C(=O)N2C)cc1`, the pIC50 was 8.22 in test [1] and 5.57 in test [2]. The Ratio IC50 in test [3] was found to be 450.
Consider `COc1cc2c(Nc3ccc(NC(=O)c4ccccc4)cc3)ncnc2cc1OCCCN1CCOCC1`, for which the inhibition entry in test [6] and in test [7] was “Active” each time.
Regarding `CCc1ccc(/N=C2\S/C(=C\c3ccnc(NC(=O)CCC(=O)O)c3)C(=O)N2C)cc1`, the results for the pIC50 in test [1] and in test [2] were 8.40 and 5.77, respectively. Moreover, the Ratio IC50 in test [3] was found to be 415.
Turning to `CCc1ccc(/N=C2\SC3(CC3c3ccnc(N)c3)C(=O)N2C)cc1` (racemic), in test [1], the pIC50 was 4.12.
Still for that read-out and setting: the value for `O=c1[nH]c2cccc(O)c2n1-c1nc2ccccc2[nH]1` was 4.82.
On the same count and under the same terms, the value for `CCc1ccc(/N=C2\S/C(=C\c3ccnc(Nc4ccccn4)c3)C(=O)N2C)cc1` was 6.66; that for `CCCc1ccc(/N=C2\S/C(=C\c3ccncc3)C(=O)N2C)cc1` was 5.72.
